Reference: PubChem BioAssay
Calls of active or inactive are those of the source.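 Rule for the calls, unless noted: active = viability loss from added drug above about 55%, and viability with drug at most 40%, in both replicates (limit read from the data, passing the limit was not always enough); inconclusive = both conditions met in only one replicate; inactive = neither replicate meets both conditions.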

Experiments:
[1] = reduced viability of SK-BR-3 breast cancer cells – cell-based, 24 h, human, pilot screen (AID 572;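 active = viability at or below 10% of carrier control in both of two separate runs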;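 note: compound exposure lasted between 18 and 24 h rather than exactly 24 h; 100% = carrier-treated control wells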); details: SK-BR-3 viability, CellTiter-Glo luminescence, at 10 µM, stronger effect = lower value
[2] = HUVEC growth inhibition – cell-based, human, primary screen (AID 575;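 active = viability at or below 30% in both replicate assays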;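 note: 100% = median of untreated cell wells with 0.1% DMSO on each plate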); details: HUVEC proliferation, CellTiter-Glo luminescence, 72 h; at 10 µM; stronger effect = lower value
In short: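 material = primary HUVEC, no more than 12 passages | input = 1250 cells per well | controls = vehicle and MePR control wells | measured by = CTG luminescence | times = 72 h compound incubation | format = collagen-coated 384-well format | read-out = % viability vs DMSO wells | doses = single 10 µM dose, 0.1% DMSO, from 5x medium stock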

[3] = H69AR cell proliferation blockers – human, duplicate replicates, primary screen (AID 580;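 active = viability at or under a set limit in both replicates, limit being median viability minus 3 SD, cut at about 48% in these data, passing the limit was not always enough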;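 note: 100% = mean luminescence of untreated wells and 0% = no signal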); details: H69AR lung tumor cells viability, ATP luminescence, 72 h; at 10 µM; stronger effect = lower value
[4] = MRP1 drug-resistance reversers in H69AR cells – cell-based, doxorubicin co-treatment, pilot screen (AID 601); details: CellTiter-Glo, 72 h, at 10 µM; for differential viability (reversal): stronger effect = higher value
[5] = yeast transport mutant growth inhibition pilot in 384-well plates, post-Golgi transport modulator project (AID 636; in the data active = inhibition above about 31%); details: absorbance 615 nm, about 18 h, stronger effect = higher value
[6] = growth suppression of yeast trafficking mutant, preliminary HTS, modulators of trafficking downstream of Golgi apparatus project, 1536-format plate, OD 615 nm (AID 637; in the data active = inhibition above about 30%); details: yeast transport mutant growth, absorbance 615 nm, 18 h; stronger effect = higher value
[7] = H69AR cells + 2 uM doxorubicin, measured here: viability with 2 uM doxorubicin, stronger effect = lower value
[8] = H69AR cells, compound alone cytotoxicity

| SMILES | viability [1] | viability [2] | viability [3] | differential viability (reversal) ([4]; H69AR cells + 2 uM doxorubicin) | viability [4, 7] | viability [4, 8] | inhibition [5] | inhibition [6] |
| --- | --- | --- | --- | --- | --- | --- | --- | --- |
| O=C(O)CCCc1ccccc1 | 97% (inactive) | 91.8% (inactive) | 98% (inactive) | 1.58% (inactive) | 96.4% | 98% | -0.91% (inactive) | 8% (inactive) |
| CN(CC(=O)Nc1ccc(F)c(Cl)c1)S(=O)(=O)c1cccc2nsnc12 | 99% (inactive) | 74.3% (inactive) | 90.1% (inactive) | 8.32% (inactive) | 81.8% | 90.1% | -2.3% (inactive) | -1.09% (inactive) |
| Cc1cc(C)n(CC(=O)O)n1 | 88% (inactive) | 106% (inactive) | 88.4% (inactive) | -18.8% (inactive) | 107% | 88.4% | -7.7% (inactive) | -1.45% (inactive) |
| NC(N)=NC(N)=NCCc1ccccc1 | 103% (inactive) | 104% (inactive) | 99.4% (inactive) | -0.22% (inactive) | 99.6% | 99.4% | 0.65% (inactive) | -0.67% (inactive) |
| CC(Cc1ccc(O)c(O)c1)C(C)Cc1ccc(O)c(O)c1 (stereo unspecified) | 87% (inactive) | 22.3% (active) | 77.4% (inactive) | -1.66% (inactive) | 79.1% | 77.4% | -5.45% (inactive) | -6.33% (inactive) |
| Cc1cc(C)n2nc[n+](C)c2n1 | 88% (inactive) | 106% (inactive) | 96.4% (inactive) | 11.4% (inactive) | 84.9% | 96.4% | 2.86% (inactive) | 0.98% (inactive) |
| CN(C)CCCC1(c2ccc(F)cc2)OCc2cc(C#N)ccc21 (stereo unspecified) | 79% (inactive) | 73.3% (inactive) | 103% (inactive) | 17.6% (inactive) | 85.7% | 103% | -1.56% (inactive) | -2.5% (inactive) |
| COCCN(Cc1cc2cccc(C)c2[nH]c1=O)C(=O)c1ccccc1 | 95% (inactive) | 118% (inactive) | 102% (inactive) | 7.6% (inactive) | 94.1% | 102% | -0.95% (inactive) | 1.09% (inactive) |
| Cn1c(Cl)cnc1C1CC(=O)c2cc(Cl)ccc2O1 (stereo unspecified) | 112% (inactive) | 15.5% (active) | 2.09% (active) | 0.045% (inactive) | 2.04% | 2.09% | -4.46% (inactive) | 3.64% (inactive) |
| Cc1nnc2c3ccccc3c(-c3ccccc3)nn12 | 88% (inactive) | 100% (inactive) | 68.1% (inactive) | 42.8% (inactive) | 25.3% | 68.1% | -6.49% (inactive) | 3.27% (inactive) |
| COc1ccc(C/C(O)=C(\C#N)c2nc3ccccc3s2)cc1 | 86% (inactive) | 48.8% (inactive) | 83.1% (inactive) | -8.21% (inactive) | 91.3% | 83.1% | -2.93% (inactive) | 0.36% (inactive) |
| CCn1c(SCC(=O)C(C)(C)C)nnc1-c1cnccn1 | 81% (inactive) | 107% (inactive) | 105% (inactive) | 15.9% (inactive) | 89.2% | 105% | -3.7% (inactive) | -9.35% (inactive) |
| Cc1ccc(Cn2ccc(NC(=O)c3cc(-c4cccs4)on3)n2)cc1 | 96% (inactive) | 48.7% (inactive) | 82.9% (inactive) | 0.115% (inactive) | 82.8% | 82.9% | -2.6% (inactive) | -2.46% (inactive) |
| O=C(CCCOc1ccccc1)N1CCN(c2ccccn2)CC1 | 99% (inactive) | 97.7% (inactive) | 104% (inactive) | 5.88% (inactive) | 97.8% | 104% | -0.39% (inactive) | -5.74% (inactive) |
| CCCc1cc(=O)[nH]c(Nc2ccc(OC)c(Cl)c2)n1 | 115% (inactive) | 76.1% (inactive) | 70.6% (inactive) | -7.59% (inactive) | 78.2% | 70.6% | -3.51% (inactive) | 4.43% (inactive) |
| O=C(CN1CCCN(S(=O)(=O)c2ccc(Br)cc2)CC1)Nc1ccc2c(c1)OCO2 | 91% (inactive) | 75% (inactive) | 6.58% (active) | -10.3% (inactive) | 16.9% | 6.58% | -0.52% (inactive) | 3.77% (inactive) |
| Cc1ccccc1-n1nnc2c(=O)oc3ccccc3c21 | 99.5% (inactive) | 64.9% (inactive) | 85.8% (inactive) | 1.29% (inactive) | 84.5% | 85.8% | -4.47% (inactive) | 5.83% (inactive) |
